# Screens as filed in PubChem BioAssay.
# Mdm2-MdmX inh – human Mdm2/MdmX binding inhibition; O15151+Q00987; SaOS-2 split-luciferase Mdm2/MdmX complementation, luminescence; inhibition, % at 8 µM; 330,000 compounds, 3% hits; AID 485346;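 active = inhibition of at least 50% at 8 µM in the primary screen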
# CSC inhib – cancer stem cell inhibition. cancer stem cell-like cells viability, luminescence. inhibition, % at 7.5 µM. 300,000 compounds, 1.1% hits; in the data active = inhibition above about 75%; inconclusive = no clear call, values can overlap the other calls; tested in HMLE shEcad cells
# aSyn UTR inh – 5' untranslated region of α-synuclein, MLPCN primary screen. 300,000 compounds, 0.82% hits. alpha-synuclein 5'UTR reporter, inhibitor activity. AID 1813. inhibition, % (tested at 7.5 µM); in the data active = inhibition above about 60%; inconclusive = no clear call, values can overlap the other calls;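 also: H4 neuroglioblastoma cells stably carrying SNCA 5'UTR luciferase fusion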
# T cruzi inh – T. cruzi replication inhibition | T. cruzi beta-gal in NIH3T3, luminescence, 90 h | 300,000 compounds, 1.4% hits | inhibition, % (concentration not given with the values);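 active = mean inhibition across valid replicates above about 55%, limit read from the data; inconclusive = mean below that limit but half or more replicates reach it; inactive = mean below it, under half of replicates reach it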;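 also: signal also drops with host cell toxicity which is not excluded here; higher percent means less beta-gal luminescence so fewer parasites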
#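 Assay system: NIH/3T3 fibroblasts plus reporter T. cruzi. Amount: NIH/3T3 cells, 5,000 per well. Buffer or medium: DMEM, 2% fetal bovine serum. Doses: compound pinned at 50 nL/well, DMSO. Schedule: ≥90 h infection period, 3 h prior cell attachment. Signal: luminescent β-galactosidase signal after 60 min lysis. Read-out: parasite load inhibition, %.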
# SKKanGAS inh – inhibitors of SKKanGAS S. pyogenes growth in kanamycin (SK-promoter or general growth effect); inhibition, % at 7.5 µM; 300,000 compounds, 1.3% hits; AID 1662; BacTiter-Glo, 6 h;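 active = mean replicate score, as percent of positive control median, at least 50; inconclusive = mean below 50 but one replicate at or above 50; inactive = mean and every replicate below 50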;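 also: strain carries kanamycin resistance gene driven by streptokinase promoter and grows in 40 µg/ml kanamycin; loss of luminescence reflects streptokinase promoter inhibition or plain growth inhibition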
# Mdm2 MdmX conf – confirmation of human Mdm2/MdmX interaction inhibitors; shares compounds with Mdm2-MdmX inh; Mdm2-MdmX binding, luminescent assay; inhibition, % at 8 µM; 10,000 compounds, 55% hits; in the data active = inhibition above about 40%
# FLuc counter – counter-screen for Mdm2/MdmX inhibitors: full-length luciferase. shares compounds with Mdm2-MdmX inh. SaOS-2 full-length luciferase counterscreen, luminescence. inhibition, % at 8 µM. 6,200 compounds, 77% hits. AID 504607;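 active = mean inhibition at 8 µM reaching about 37%, which flags the compound as non-specific, limit read from the data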;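 also: p53-null SaOS-2 cells with luciferase driven by a doxycycline-inducible promoter; compound on cells about two nights before reading with doxycycline added after day one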
# A number is an active result; i = inactive; ? = inconclusive; nt = no result given. Sampled rows, rich in hits. Any-hit rate of the full collection: about 5.4%.
SMILES,Mdm2-MdmX inh,CSC inhib,aSyn UTR inh,T cruzi inh,SKKanGAS inh,Mdm2 MdmX conf,FLuc counter
CCn1nc(C)c(C(=O)Nc2cc(Oc3ccc(Cl)cc3)cc([N+](=O)[O-])c2)c1C,56.9,nt,i,i,i,45.1,52.7
CC(=O)OCC1OC(Nc2cccc(C)c2)C(OC(C)=O)C(OC(C)=O)C1OC(C)=O (stereo unspecified),i,i,i,i,i,nt,nt
Cc1nc2ccccc2c(N)c1C(=O)/C=C/c1ccccc1,76.3,i,i,i,i,i,75.0
Cc1ccc(S(=O)(=O)N2CCN(c3ccc(S(=O)(=O)N4CCOCC4)cn3)CC2)cc1,66,i,i,i,i,i,nt
CC(=O)n1cc(N(C(=O)CCl)c2ccc([N+](=O)[O-])cc2)c2ccccc21,97.7,i,i,i,i,79.8,42.0
O=C(NCc1ccc(F)cc1)c1cc2c(cc1Cl)N1CCCCCC1=NS2(=O)=O,i,nt,nt,nt,nt,nt,nt
O=C(CN(Cc1ccccc1)C(=O)CCl)c1cccc(Br)c1,100.2,i,nt,nt,nt,80.1,60.1
COc1ccc(NC2CCCN(C(=O)CCc3ccncc3)C2)cc1OC (stereo unspecified),i,nt,i,i,i,nt,nt
CC(C)C[C@H](NC(=O)c1nc[nH]c1C(=O)N[C@@H](CC(C)C)C(=O)OCc1ccccc1)C(=O)OCc1ccccc1,58,i,i,i,i,i,nt
COC(=O)c1cc(S(=O)(=O)C(C)C)c(S(C)=O)s1 (stereo unspecified),51,i,i,i,i,i,39
FC(F)(F)c1nnc2c(Sc3ccccc3)nc3ccccc3n12,68,i,i,i,i,i,nt
O=C(Nc1cccc(C(F)(F)F)c1)c1cccnc1N1CCN(CCO)CC1,i,i,i,i,i,nt,nt
O=[N+]([O-])c1ccc(-c2c(O)c3ccccc3c3nc4ccccc4nc23)cc1,65,i,i,i,i,i,nt
COc1cccc(N2CCN(C(=O)c3ccc4ccccc4c3)CC2)c1,i,nt,nt,nt,nt,nt,nt
COc1ccc(-c2nnc(NC(=O)c3ccc(S(=O)(=O)N4CCCc5ccccc54)cc3)o2)cc1,62,nt,69,63,94,59,46
CCOc1ccc2oc(C(=O)NCc3ccccc3CN3CCCC3)c(C)c2c1,i,i,nt,nt,nt,nt,nt
CCOC(=O)c1cnn2c(C(F)(F)F)cc(-c3ccccc3)nc12,i,i,i,i,i,nt,nt
Cc1cccc(/C=N/NC(=O)c2ccncc2)n1,i,i,i,i,i,nt,nt
Cc1ccc2c(C)nc(Nc3nc(CSc4nnnn4-c4ccccc4)cc(=O)[nH]3)nc2c1,89,i,i,i,i,61,63
Cc1ccc(NC2SC(=O)N(CC(=O)O)C2=O)cc1 (stereo unspecified),i,i,i,i,i,nt,nt
Cc1ccc2c(c1)-n1c(nc3ccccc3c1=O)C(CC(C)C)NC2=O (stereo unspecified),i,nt,nt,nt,nt,nt,nt
O=C(NC1CCN(CC(=O)N(c2ccccc2)c2ccccc2)CC1)c1ccc([N+](=O)[O-])cc1,i,i,i,i,i,nt,nt
COC(=O)c1cc(=O)n(-c2ccc(C(F)(F)F)cc2)[nH]1,i,i,i,i,i,nt,nt
COc1cc(/C=C2/C(=O)NN(c3ccc(C)c(Cl)c3)C2=O)cc([N+](=O)[O-])c1O,i,i,i,i,i,nt,nt
COc1ccc(Cc2c(C)nc(N)nc2Cl)cc1,i,i,i,i,i,nt,nt
SMILES,Mdm2-MdmX inh,CSC inhib,aSyn UTR inh,T cruzi inh,SKKanGAS inh,Mdm2 MdmX conf,FLuc counter
CCOC(=O)CSc1nc2sc3c(c2c(=O)n1-c1ccc(OCC)cc1)CCN(C)C3,i,i,i,i,i,nt,nt
Clc1ccc(-n2nnnc2-c2cnc3ccc(Cl)cc3c2-c2ccccc2)cc1,61,i,i,i,i,i,nt
Clc1ccc2[nH]cc(-c3nnnn3-c3ccccc3)c2c1,i,i,i,i,i,nt,nt
Cc1cccc(N(C(=O)CCC(=O)Nc2cc(C)on2)C(C(=O)NC2CCCC2)c2ccccc2)c1 (stereo unspecified),i,nt,i,i,i,nt,nt
CCN1CCN(c2ccc(S(=O)(=O)N3CCCCC3)cc2NC(=O)c2cccc(Cl)c2)CC1,i,i,i,i,i,nt,nt
COc1ccc(C(=O)/C=C/c2ccc(OC)c(Cn3nnc4ccccc43)c2)cc1,62,77,i,i,i,43,68
COc1ccc(CCC(=O)OC(C)C(=O)c2ccc(C)cc2)cc1 (stereo unspecified),66.7,i,i,i,i,i,nt
C=CCn1c(SCc2ccc(C(=O)O)cc2)nc2sc(C)c(C)c2c1=O,i,i,i,i,i,nt,nt
COc1ccc(-c2cc(C(F)(F)F)n3ncc(C(=O)NCC4CCCO4)c3n2)cc1OC (stereo unspecified),57.1,i,i,i,i,i,nt
C/C(=N\NC(=O)c1ccc(Cl)c(Cl)c1)c1ccc(Br)s1,68,i,91,70,88,55,47
Cc1ccc(NC(=O)CSc2nc3ccccc3c(=O)n2CCCN2CCCCC2)cc1C,75,i,i,i,i,40,62
COc1ccc(N(C(=O)CCl)C(C(=O)NC2CCCCC2)c2cccnc2)cc1 (stereo unspecified),95.6,i,i,i,i,100.1,54.1
CCN(CC)S(=O)(=O)c1ccc(S(=O)(=O)N2CCC(N3CCCCC3)CC2)cc1,i,i,i,i,i,nt,nt
Cc1cc(S(=O)(=O)Nc2ccc(C(=O)NCC(c3ccco3)N(C)C)cc2)ccc1F (stereo unspecified),i,nt,i,i,i,nt,nt
CNC(=S)NCCC(c1ccccc1)c1ccccc1,i,nt,i,i,i,nt,nt
Cc1cc(=O)oc2cc(Oc3ncccc3[N+](=O)[O-])ccc12,i,i,i,i,i,nt,nt
O=C(c1ccc(CS(=O)c2ccccc2Cl)o1)N1CCN(c2ccccn2)CC1 (stereo unspecified),62.8,i,i,i,i,56.0,45.3
O=C(NCCc1ccccc1)C(=O)NCC1CCCN1S(=O)(=O)c1ccccc1 (stereo unspecified),i,i,i,i,i,nt,nt
CCOC(=O)N1CCN(C(=O)CCN2C(=O)/C(=C\c3cccc(OC)c3)SC2=S)CC1,60,nt,i,i,i,i,46
Cc1cnc(NC(=O)/C=C/c2ccc(Br)o2)s1,75,i,i,i,i,i,nt
COc1cccc(/C=N/NC(=O)CNC(=O)/C=C\c2ccccc2)c1O,i,i,i,i,i,nt,nt
CCOc1ccc2nc(Nc3nc(CSc4nnnn4-c4ccccc4)cc(=O)[nH]3)nc(C)c2c1,75,i,i,i,i,i,nt
COc1cccc(/C=N/NC(=O)CSCC(=O)Nc2ccccc2)c1O,52,nt,i,i,i,49,51
O=C(NC(NC(=S)Nc1ccc(Cl)cc1Cl)C(Cl)(Cl)Cl)c1cccc([N+](=O)[O-])c1 (stereo unspecified),98.2,128.0,i,73.9,106.2,93.7,i
CN(C)c1ccc(C(=O)N/N=C/c2cc(Br)cc(Br)c2O)cc1,80,i,i,i,i,86,54
